Measured values taken from ChEMBL document CHEMBL4004830 (J Med Chem, 2017).
The source made the active and inactive calls. No cut-off for these calls is given here.

Tests used:
[1] = target: Serine/threonine-protein kinase 16 (Homo sapiens) (UniProt O75716); experiment: Inhibition of human STK16 (11 to 305 amino acid residues) expressed in bacterial expression system at 1 uM in presence of [gamma-33P]-ATP […]
Method in brief: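 Broad kinome panel of 369 kinases screened at 1 µM test concentration.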

Mus musculus = experiment: Toxicity in nude BALB/c mouse assessed as overt toxicity at 20 to 100 mg/kg, po qd measured up to 14 days post dose; type: organism-based; conditions: in vivo, 336 h

Serine/threonine-protein kinase 16 (Homo sapiens), sequence (O75716 whole entry, the tested form may be a part): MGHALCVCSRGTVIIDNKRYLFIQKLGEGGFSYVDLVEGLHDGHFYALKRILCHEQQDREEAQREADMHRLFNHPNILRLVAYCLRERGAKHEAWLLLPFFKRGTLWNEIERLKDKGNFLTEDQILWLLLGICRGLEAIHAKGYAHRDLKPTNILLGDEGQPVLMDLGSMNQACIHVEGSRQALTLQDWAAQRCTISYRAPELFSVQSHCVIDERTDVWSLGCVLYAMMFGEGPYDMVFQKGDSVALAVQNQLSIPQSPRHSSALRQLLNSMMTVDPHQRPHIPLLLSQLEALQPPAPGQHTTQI

Compound: Cc1nc(NC2CCCC2)sc1-c1ccnc(Nc2ccc(N3CCOCC3)cn2)n1
- inhibition [1]: Active
- Activity (Mus musculus): Non-Toxic
